# Measured values: ChEMBL document CHEMBL1150062, “Phospholipase A2 inhibitors from marine organisms” (J Nat Prod, 1992)
# Calls of active or inactive are those of the source. The calls are words filed in the database; no cut-off is given here.
# Biological target: T1, Phospholipase A2 (Apis mellifera) (UniProt B7UUK1)
# T1 sequence (whole entry): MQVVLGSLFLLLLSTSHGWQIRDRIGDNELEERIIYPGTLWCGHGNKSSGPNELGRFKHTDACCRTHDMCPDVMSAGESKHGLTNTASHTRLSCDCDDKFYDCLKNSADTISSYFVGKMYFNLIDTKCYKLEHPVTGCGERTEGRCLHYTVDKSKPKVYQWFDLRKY
# Test: (§1) Inhibition of bee venom PLA2
# Conditions: not given
row,Compound,Activity
1,C=C1CCC[C@H]2[C@](C)(CC3=C(O)C(=O)C=C(OC)C3=O)[C@@H](C)CC[C@]12C,inactive

# Biological target: T2, Phospholipase A2 (Apis mellifera, UniProt B7UUK1)
# T2 sequence (B7UUK1 whole entry): T1 sequence (whole entry)
# Test: as §1
# Conditions: not given
row,Compound,IC50 [nM]
1,CC1=C(CC/C(C)=C/CC/C(C)=C/CCC2=CC(=O)OC2O)C(C)(C)CCC1 (stereo unspecified) [LUFFARIELLOLIDE],230
2,CC1(C)CCC[C@]2(C)[C@H]3C[C@@H](O)[C@]4(C)[C@@H](C=O)C(C=O)=CC[C@H]4[C@]3(C)CC[C@@H]12,200
3,CC1=C(CC/C(C)=C/CC/C(C=O)=C\C=C\C2=CC(=O)O[C@H]2O)C(C)(C)CCC1,280
4,CC1=C(CC/C(C)=C/CCC2=CC[C@H](C3=CC(=O)O[C@H]3O)O[C@H]2O)C(C)(C)CCC1 [MANOALIDE],40
5,CC(=O)O[C@H]1C[C@@H]2[C@@]3(C)CCCC(C)(C)[C@@H]3CC[C@@]2(C)[C@@H]2CC=C(C=O)[C@H](C=O)[C@@]12C [SCALARADIAL],70

# Biological target: T3, Phospholipase A2, membrane associated (Homo sapiens) (UniProt P14555)
# T3 sequence (whole entry): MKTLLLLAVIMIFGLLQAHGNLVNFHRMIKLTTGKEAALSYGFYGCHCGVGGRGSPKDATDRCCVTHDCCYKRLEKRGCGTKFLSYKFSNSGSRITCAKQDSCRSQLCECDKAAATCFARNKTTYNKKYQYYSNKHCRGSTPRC
# Test: Inhibition of human synovial fluid-PLA2
# Conditions: concentration not given here
row,Compound,inhibition [%]
1,CC1=C(CC/C(C)=C/CC/C(C)=C/CCC2=CC(=O)OC2O)C(C)(C)CCC1 (stereo unspecified) [LUFFARIELLOLIDE],98

# Biological target: T1, Phospholipase A2 (Apis mellifera)
# Test: Inhibition of bee venom PLA2 at 4 uM
# Conditions: not given
row,Compound,inhibition [%]
1,CC1(C)CCC[C@]2(C)[C@H]3C[C@@H](O)[C@]4(C)[C@H](C=O)C(C=O)=CC[C@H]4[C@]3(C)CC[C@@H]12,< 70

# Biological target: T1, Phospholipase A2 (Apis mellifera)
# Test: Inhibition of bee venom PLA2 assessed as inactivation of enzyme at 2 ug/ml
# Parameters: scale not given: the % may be the effect or the level left
# Conditions: not given
row,Compound,Activity
1,CC(=O)O[C@@H]1O[C@H]2OC(=O)[C@H](C)C3=C([C@@]4(C)CCCC(C)(C)C4)C[C@@H](OC(C)=O)[C@@H]1[C@H]32,60%
2,C=C([C@@H]1[C@@H](OC(C)=O)O[C@@H]2OC(=O)C[C@@H]21)[C@H]1CC[C@H]2C(C)(C)CCC[C@]12C,66%
3,CC1=CC(CC2=CC(=O)OC2O)C(C(C)C)CC1 (stereo unspecified),60%
4,CCCC(=O)O[C@H]1[C@@H](O)[C@@]23C(CC[C@H]4C(=O)O[C@@H](O[C@H]2O)[C@H]43)[C@@]2(C)CCCC(C)(C)[C@@H]12 (stereo partly specified),44%
5,CCCC(=O)O[C@H]1[C@@H](OC(C)=O)[C@@]23C(CC[C@H]4C(=O)O[C@@H](O[C@H]2O)[C@H]43)[C@@]2(C)CCCC(C)(C)[C@H]12 (stereo partly specified),50%
6,CC1=CC2C[C@]3(O)OC(=O)C=C3C(C)(C)C2CC1 (stereo partly specified),60%
7,CCCC(=O)O[C@@H]1C[C@H]2C(C)(C)CCC[C@]2(C)C2CC[C@H]3C(=O)O[C@H]4O[C@@H](O)[C@]21[C@H]43 (stereo partly specified),65%
8,C=C1CCCC(C)(C)[C@@H]2CC[C@@](C)([C@H]3[C@H]4CC(=O)O[C@H]4O[C@H]3O)[C@H]12,48%
9,CC1=C[C@H]2Cc3ccoc3C(C)(C)[C@H]2CC1,inactive
10,CC1=C[C@H]2Cc3occc3C(C)(C)[C@H]2CC1,inactive
11,CC1=CC2C[C@]34OC(=O)C[C@]3(O4)C(C)(C)C2CC1 (stereo partly specified),inactive

# Biological target: T1, Phospholipase A2 (Apis mellifera)
# Test: Inhibition of bee venom PLA2 assessed as inactivation of enzyme at 1.6 ug/ml
# Parameters: scale not given: the % may be the effect or the level left
# Conditions: not given
# Summary of the method: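 ³H-dipalmitoyl phosphatidylcholine (1.36 mM, Triton X-100 mixed micelles) in 10 mM HEPES, 1 mM CaCl2, pH 7.4. Bee venom PLA2 (100 units/ml) preincubated 1 h at 41° with compound from 10 mg/ml stock, then added to substrate for 15 sec at 41°. Acid-quenched, released palmitic acid extracted and scintillation counted, corrected for background and extraction efficiency. % inactivation vs vehicle, triplicate mean.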
row,Compound,Activity [%]
1,Oc1cc(Cc2c(O)cc(O)c(Br)c2O)c(Br)c(Br)c1O,96
2,Oc1cc(Cc2c(O)c(Br)c(O)c(Cc3cc(O)c(O)c(Br)c3Br)c2O)c(Br)c(Br)c1O,96
